Data published in ChEMBL document CHEMBL3102838, “Synthesis of RCAI-172 (C6 epimer of RCAI-147) and its biological activity” (2014).
The source made the active and inactive calls. The rule behind the calls is not given here.

How the values were obtained:
Mus musculus [1] = assay: Immunomodulatory activity in mouse assessed as increase in IL-4 secretion at 10 ug/mL, iv relative to KRN7000; format: functional
In short: (§1)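 Female-unspecified mice given glycolipid via tail vein: DMSO stock (1.0 mg/mL) diluted to 10 μg/mL in Dulbecco's PBS just before use; 200 μL injected (2 μg/mouse). Retro-orbital blood drawn into heparinized capillaries at set time points and plasma prepared. Plasma IFN-γ and IL-4 quantified by cytometric bead array. Means ±SD, three mice.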

Mus musculus [2] = species on record: Mus musculus; assay: Ratio for reduction of IL-4 secretion in mouse to reduction of IFNgamma secretion in mouse; format: functional
Mus musculus [3] = assay: Immunomodulatory activity in mouse assessed as IFNgamma secretion at 10 ug/mL, iv relative to KRN7000; format: functional; in short: as §1
Mus musculus [4] = assay: Immunomodulatory activity in mouse assessed as IL-4 secretion at 10 ug/mL, iv relative to KRN7000; format: functional; in short: as §1
Mus musculus [5] = assay: Immunostimulatory activity in C57BL/6 mouse autoimmune encephalomyelitis model assessed as decrease in IFNgamma secretion inoculated with compound-treated GM-CSF-induced dendritic cells administered on day 3 and 5 relative to KRN7000; format: functional; design: scale not given: the % may be the effect or the level left
Mus musculus [6] = assay: Immunostimulatory activity in C57BL/6 mouse autoimmune encephalomyelitis model assessed as IL-4 secretion inoculated with compound-treated GM-CSF-induced dendritic cells administered on day 3 and 5 relative to KRN7000; format: functional
Mus musculus [7] = assay: Immunomodulatory activity in mouse assessed as reduction of IL-4 secretion at 10 ug/mL, iv relative to RCAI-147; format: functional; design: scale not given: the % may be the effect or the level left
Mus musculus [8] = assay: Immunomodulatory activity in mouse assessed as reduction of IL-4 secretion at 10 ug/mL, iv relative to KRN7000; format: functional; design: scale not given: the % may be the effect or the level left; in short: as §1
Mus musculus [9] = assay: Immunostimulatory activity in C57BL/6 mouse autoimmune encephalomyelitis model inoculated with compound-treated GM-CSF-induced dendritic cells administered on day 3 and 5; format: functional, organism-based
In short: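 EAE in female C57BL/6 mice was induced on day 1 by subcutaneous MOG35-55/CFA emulsion at two lower-back sites, with an additional adjuvant given intraperitoneally on days 1 and 3. Bone-marrow GM-DC were raised with GM-CSF (10 ng/mL, 5 days), CD11c-enriched, then pulsed with glycolipid (100 ng/mL; 5×10^6 cells/mL, 24 h). Mice were scored daily to day 30 on a 0–5 scale in 0.5 steps.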

Mus musculus [10] = assay: Immunomodulatory activity in mouse assessed as reduction of IFNgamma secretion at 10 ug/mL, iv relative to KRN7000; format: functional; design: scale not given: the % may be the effect or the level left; in short: as §1

| SMILES | Ratio (Mus musculus [2]) | Activity (Mus musculus [3]) | Activity (Mus musculus [4]) | Activity (Mus musculus [5]) | Activity (Mus musculus [6]) | Activity (Mus musculus [8]) | Activity (Mus musculus [10]) | also measured |
| --- | --- | --- | --- | --- | --- | --- | --- | --- |
| CCCCCCCCCCCCCCCCCCCCCCC[C@@H](O)[C@@H](O)C(=O)N[C@@H](CO[C@H]1O[C@H](CO)[C@H](O)[C@H](O)[C@H]1O)[C@H](O)[C@H](O)CCCCCCCCCCCCCC | 3.4 | 41% | – | – | – | – | – | Activity (Mus musculus [1]): 138% |
| CCCCCCCCCCCCCCCCCCCCCCCCCC(=O)N[C@@H](CO[C@H]1O[C@H](CO)[C@H](O)[C@H](O)[C@H]1O)[C@H](O)CC[C@@H](O)CCCCCCCCCCCC | – | 160% | 75% | – | – | – | – | – |
| CCCCCCCCCCCCCCCCCCCCCCCCCC(=O)N[C@@H](CO[C@H]1O[C@H](CO)[C@H](O)[C@H](O)[C@H]1O)[C@H](O)CC[C@H](O)CCCCCCCCCCCC | – | 64% | 19% | – | – | – | – | – |
| CCCCCCCCCCCCCCCCCCCCCC[C@@H](O)[C@@H](O)[C@@H](O)C(=O)N[C@@H](CO[C@H]1O[C@H](CO)[C@H](O)[C@H](O)[C@H]1O)[C@H](O)[C@H](O)CCCCCCCCCCCCCC | – | – | – | <5% | >60% | – | – | – |
| CCCCCCCCCCCCCCCCCCCCCCC[C@@H](O)[C@@H](O)C(=O)N[C@@H](CO[C@H]1O[C@H](CO)[C@H](O)[C@H](O)[C@H]1O)[C@H](O)[C@H](O)[C@@H](O)[C@H](O)CCCCCCCCCCCC | 8.6 | – | – | – | – | 35.3% | 4.1% | Activity (Mus musculus [7]): 61%; Activity (Mus musculus [9]): inactive |
| CCCCCCCCCCCCCCCCCCCCCCC[C@@H](O)[C@@H](O)C(=O)N[C@@H](CO[C@H]1O[C@H](CO)[C@H](O)[C@H](O)[C@H]1O)[C@H](O)[C@H](O)[C@@H](O)[C@@H](O)CCCCCCCCCCCC | 14 | – | – | <5% | >60% | 70% | 5% | – |
